Measured values reported in ChEMBL document CHEMBL1142459, “Design and synthesis of a novel series of pyranonaphthoquinones as topoisomerase II catalytic inhibitors” (J Med Chem, 2008).
Active and inactive are the calls of the source. The calls are words filed in the database; no cut-off is given here.

Tests used:
[1] = target: DNA topoisomerase 2-alpha (Homo sapiens) (UniProt P11388); assay: Inhibition of human topoisomerase 2 alpha-mediated bacterial plasmid DNA relaxation assessed as pRYG negative supercoiled form added 100 uM after relaxation
DNA topoisomerase 2-alpha (Homo sapiens), sequence (P11388 whole entry): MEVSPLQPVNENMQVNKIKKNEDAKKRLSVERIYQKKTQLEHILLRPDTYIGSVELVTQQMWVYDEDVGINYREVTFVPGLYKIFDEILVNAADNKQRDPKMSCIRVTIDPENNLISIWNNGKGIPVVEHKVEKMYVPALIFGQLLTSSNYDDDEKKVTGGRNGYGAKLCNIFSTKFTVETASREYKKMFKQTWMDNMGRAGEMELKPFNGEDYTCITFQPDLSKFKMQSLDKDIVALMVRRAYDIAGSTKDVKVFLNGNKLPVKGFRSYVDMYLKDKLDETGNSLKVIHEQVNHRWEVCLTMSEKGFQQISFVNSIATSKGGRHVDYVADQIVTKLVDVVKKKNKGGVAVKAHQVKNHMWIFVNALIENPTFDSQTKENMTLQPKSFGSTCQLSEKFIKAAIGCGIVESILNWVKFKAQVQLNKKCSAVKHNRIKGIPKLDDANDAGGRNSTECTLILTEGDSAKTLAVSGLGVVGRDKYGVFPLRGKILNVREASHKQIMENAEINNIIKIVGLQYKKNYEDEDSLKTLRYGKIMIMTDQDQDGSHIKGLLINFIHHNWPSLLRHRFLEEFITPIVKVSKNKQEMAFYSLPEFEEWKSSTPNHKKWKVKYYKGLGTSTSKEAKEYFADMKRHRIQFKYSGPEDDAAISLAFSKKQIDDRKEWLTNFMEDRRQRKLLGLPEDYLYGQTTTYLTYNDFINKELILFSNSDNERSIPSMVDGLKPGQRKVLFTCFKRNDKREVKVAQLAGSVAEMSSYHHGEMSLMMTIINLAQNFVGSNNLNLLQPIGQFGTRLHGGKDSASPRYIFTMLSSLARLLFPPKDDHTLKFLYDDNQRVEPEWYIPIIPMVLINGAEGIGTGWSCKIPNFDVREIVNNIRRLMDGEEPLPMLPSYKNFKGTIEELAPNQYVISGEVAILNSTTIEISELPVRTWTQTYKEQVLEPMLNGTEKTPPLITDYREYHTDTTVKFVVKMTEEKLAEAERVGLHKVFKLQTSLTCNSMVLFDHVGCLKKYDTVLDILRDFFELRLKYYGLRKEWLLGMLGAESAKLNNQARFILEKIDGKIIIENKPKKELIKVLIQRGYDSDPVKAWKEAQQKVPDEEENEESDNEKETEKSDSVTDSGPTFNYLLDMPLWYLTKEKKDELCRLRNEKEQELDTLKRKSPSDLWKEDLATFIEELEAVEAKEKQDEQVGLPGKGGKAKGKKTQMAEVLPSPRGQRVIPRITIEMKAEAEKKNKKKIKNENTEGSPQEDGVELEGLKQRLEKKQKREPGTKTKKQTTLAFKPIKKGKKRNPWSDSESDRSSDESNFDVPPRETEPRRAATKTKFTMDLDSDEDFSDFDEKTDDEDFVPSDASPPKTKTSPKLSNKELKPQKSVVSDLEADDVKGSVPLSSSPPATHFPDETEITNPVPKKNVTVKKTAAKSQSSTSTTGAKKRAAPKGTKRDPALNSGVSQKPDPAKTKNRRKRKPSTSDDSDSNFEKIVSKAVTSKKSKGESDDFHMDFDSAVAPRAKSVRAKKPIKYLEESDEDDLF

Nucleic Acid = assay: DNA intercalative activity assessed retardation in migration of negatively supercoiled small circular Escherichia coli pBSKS in agarose gel electrophoresis at 100 uM; type: nucleic-acid assay
Summary of the method: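 250 ng negatively supercoiled pBSKS incubated 10 min at 37 °C with compound at 100 µM in 1% (v/v) DMSO; ethidium bromide 1 µg/mL as intercalator control. Run on 1% agarose in 1× TBE without ethidium bromide at 0.5 V/cm (low field); retardation of migration scored.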

[2] = target: DNA topoisomerase 2-alpha (Homo sapiens) (UniProt P11388); assay: Inhibition of human topoisomerase 2 alpha-mediated bacterial plasmid DNA relaxation assessed as pRYG negative supercoiled form at 100 uM
[3] = target: DNA topoisomerase 2-alpha (Homo sapiens) (UniProt P11388); assay: Inhibition of human topoisomerase 2 alpha-mediated Crithidia fasciculate kDNA decatenation at 100 uM

SMILES	Activity [1]	Activity (Nucleic Acid)	Activity [2]	Activity [3]
COc1ccc2c(c1)OC[C@H]1[C@@H]2C2=C(OC1(C)C)c1ccccc1C(=O)C2=O	inactive	inactive	Active	Active
Cc1c2ccncc2c(C)c2c1[nH]c1ccccc12	inactive	Active	Active	
C[C@H]1CC[C@H]2[C@H](C1)C1=C(OC2(C)C)c2ccccc2C(=O)C1=O	inactive	inactive	inactive	inactive
COc1cc([C@@H]2c3cc4c(cc3[C@@H](O[C@@H]3O[C@@H]5CO[C@@H](C)O[C@H]5[C@H](O)[C@H]3O)[C@H]3COC(=O)[C@H]23)OCO4)cc(OC)c1O	Active	inactive	inactive	
COc1ccc2c(c1)OC[C@@H]1[C@H]2C2=C(OC1(C)C)C(=O)c1ccccc1C2=O	inactive	inactive	Active	Active
CC1(C)OC2=C(C(=O)c3ccccc3C2=O)[C@H]2c3cc(Br)cc(Br)c3OC[C@H]21	inactive	inactive	Active	Active
CC1(C)OC2=C(C(=O)c3ccccc3C2=O)[C@H]2c3c(ccc4ccccc34)OC[C@H]21	inactive	inactive	inactive	inactive
C[C@@H]1CC[C@@H]2[C@@H](C1)C1=C(OC2(C)C)C(=O)c2ccccc2C1=O	inactive	inactive	inactive	inactive
C[C@@H]1CC[C@H]2[C@H]1C1=C(OC2(C)C)C(=O)c2ccccc2C1=O	inactive	inactive	inactive	inactive
CC1(C)OC2=C(C(=O)C(=O)c3ccccc32)[C@@H]2c3cc(Br)ccc3OC[C@@H]21	inactive	inactive	Active	Active
CC1(C)OC2=C(C(=O)C(=O)c3ccccc32)[C@@H]2c3c(ccc4ccccc34)OC[C@@H]21	inactive	inactive	Active	Active
CC[n+]1c(-c2ccccc2)c2cc(N)ccc2c2ccc(N)cc21		Active		
C[C@H]1CC[C@@H]2[C@@H]1C1=C(OC2(C)C)c2ccccc2C(=O)C1=O	inactive	inactive	inactive	inactive
CC1(C)OC2=C(C(=O)c3ccccc3C2=O)[C@H]2c3cc(Br)ccc3OC[C@H]21	inactive	inactive	Active	Active
